Tests used:
Bos taurus = species: Bos taurus; experiment: Kinetic parameter in calf intestine adenosine deaminase.; assay type: ADME; settings: cattle, in vitro
HEp-2 [1] = experiment: Cytotoxicity against H.Ep cells in the presence of 0.1 ug/mL pentostatin.; assay type: functional, cell-based; settings: Homo sapiens
Method in brief: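 H.Ep.-2 cell culture cytotoxicity screen with pentostatin at 0.1 µg/mL in the medium. Value is the drug concentration that inhibits cell growth to 50% of controls.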

HEp-2 [2] = experiment: Cytotoxicity against H.Ep cells; assay type: functional, cell-based; settings: Homo sapiens
Method in brief: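 H.Ep.-2 human cell culture cytotoxicity screen. Value is the drug concentration that inhibits cell growth to 50% of untreated controls.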

P388 [3] = experiment: Percent increase in life span of P388 leukemia cells (10e6) infected(ip) mice at dose of 6(50) mg/kg, ip: qd 1-9 schedule.; assay type: functional, Mus musculus
P388 [4] = experiment: Percent increase in life span of P388 leukemia cells (10e6) infected(ip) mice at dose of 400 (400) mg/kg, ip: day 1 only; assay type: functional, Mus musculus
P388 [5] = experiment: Percent increase in life span of P388 leukemia cells (10e6) infected(ip) mice at dose of 50 (200) mg/kg, ip: qd 1-5 schedule.
P388 [6] = experiment: Percent increase in life span of P388 leukemia cells (10e6) infected(ip) mice at dose of 50 (400) mg/kg, ip: qd 1-5 schedule.; assay type: functional, Mus musculus

| Vmax (Bos taurus) | SMILES | IC50 (HEp-2 [2]) | also measured |
| --- | --- | --- | --- |
| 2 µM/min/mg | COc1ncnc2c1ncn2[C@@H]1O[C@H](CO)[C@@H](O)[C@@H]1O |  |  |
| 1500 µM/min/mg | Nc1ncnc2c1nnn2[C@@H]1O[C@H](CO)[C@@H](O)[C@H]1O | 0.7 µM | IC50 (HEp-2 [1]): < 0.02 µM |
| 75 µM/min/mg | Nc1ncnc2c1nnn2[C@@H]1O[C@H](CO)[C@@H](O)[C@@H]1O |  |  |
| 119 µM/min/mg | Nc1nc(N)c2ncn([C@@H]3O[C@H](CO)[C@@H](O)[C@H]3O)c2n1 |  |  |
|  | Nc1nc(F)nc2c1nnn2[C@H]1C[C@H](O)[C@@H](CO)O1 | 70 µM |  |
| 2000 µM/min/mg | Nc1ncnc2c1nnn2[C@H]1C[C@H](O)[C@@H](CO)O1 | 10 µM | IC50 (HEp-2 [1]): > 25 µM |
| 27 µM/min/mg | COc1ncnc2c1nnn2[C@@H]1O[C@H](CO)[C@@H](O)[C@H]1O |  |  |
|  | Nc1nc(O)c2nnn(C3O[C@H](CO)[C@@H](O)[C@H]3O)c2n1 (some centres undefined) | 2 µM |  |
|  | CSc1nc(N)c2nnn(C3O[C@H](CO)[C@@H](O)[C@H]3O)c2n1 (some centres undefined) | > 130 µM |  |
|  | CSc1nc(N)c2nn(C3O[C@H](CO)[C@@H](O)[C@H]3O)nc2n1 (some centres undefined) | 25 µM |  |
|  | Nc1nc(N)c2nn(C3O[C@H](CO)[C@@H](O)[C@H]3O)nc2n1 (some centres undefined) | > 75 µM | ILS (P388 [4]): 0% |
|  | CS(=O)(=O)c1nc(N)c2nn(C3O[C@H](CO)[C@@H](O)[C@H]3O)nc2n1 (some centres undefined) | 22 µM |  |
|  | CCOc1nc(N)c2nnn(C3O[C@H](CO)[C@@H](O)[C@H]3O)c2n1 (some centres undefined) | > 75 µM |  |
|  | Nc1nc(F)nc2nn(C3O[C@H](CO)[C@@H](O)[C@H]3O)nc12 (some centres undefined) | > 75 µM |  |
|  | CS(=O)(=O)c1nc(N)c2nnn(C3O[C@H](CO)[C@@H](O)[C@H]3O)c2n1 (some centres undefined) | 14 µM | ILS (P388 [6]): 38% |
|  | Nc1nc(O)nc2nn(C3O[C@H](CO)[C@@H](O)[C@H]3O)nc12 (some centres undefined) | > 75 µM |  |
|  | Nc1nc(O)c2[nH]nnc2n1 [8-AZAGUANINE] | 2 µM |  |
| 435 µM/min/mg | Nc1ncnc2c1ncn2[C@@H]1O[C@H](CO)[C@@H](O)[C@H]1O [ADENOSINE] |  |  |
| 94 µM/min/mg | Nc1ncnc2c1ncn2[C@@H]1O[C@H](CO)[C@@H](O)[C@@H]1O [VIDARABINE] |  |  |

| SMILES | Vmax (Bos taurus) | IC50 (HEp-2 [2]) | also measured |
| --- | --- | --- | --- |
| Nc1nc(N)c2nnn([C@@H]3O[C@H](CO)[C@@H](O)[C@H]3O)c2n1 | 23 µM/min/mg | 0.7 µM | ILS (P388 [3]): 25%; IC50 (HEp-2 [1]): > 20 µM |
| Nc1nc(F)nc2c1ncn2[C@@H]1O[C@H](CO)[C@@H](O)[C@H]1O | 0.78 µM/min/mg |  |  |
| Nc1nc(F)nc2c1nnn2C1O[C@H](CO)[C@@H](O)[C@H]1O (some centres undefined) | 5 µM/min/mg | 2 µM | IC50 (HEp-2 [1]): 2 µM; ILS (P388 [5]): 21% |

Reference: ChEMBL document CHEMBL1122375, “Synthesis and biological evaluation of 2-fluoro-8-azaadenosine and related compounds” (J Med Chem, 1983)
